{"data": "Assay results pooled from the literature", "PIP5K1C": "Phosphatidylinositol 4-phosphate 5-kinase type-1 gamma (PIP5K1C, Homo sapiens, UniProt O60331)", "MMP7": "Matrilysin (MMP7, Homo sapiens, UniProt P09237)", "note": "Lines come from different studies, so protocols differ."}
{"SMILES": "Cc1nn(C)cc1-c1nc2c(N3CCN(Cc4ccc(Cl)cc4)CC3)c(Cl)cnc2[nH]1", "target": "PIP5K1C", "test": "binding, competition with immobilised ligand", "conditions": "1 µM", "quantity": "remaining binding", "result": "84%"}
{"SMILES": "CCN1CCN(Cc2ccc(NC(=O)c3ccc(C)c(Oc4ccnc5[nH]ccc45)c3)cc2C(F)(F)F)CC1", "target": "Serine/threonine-protein kinase 32C (STK32C, Homo sapiens, UniProt Q86UX6)", "test": "target engagement in cells, inhibitor, chemoproteomics", "test system": "Huh-7", "conditions": "1 µM", "quantity": "inhibition", "result": "-13.4%"}
{"SMILES": "Nc1ncc(-c2nc(N3CCOCC3)nc(N3CCOCC3)n2)c(C(F)F)n1", "target": "PIP5K1C", "test": "binding, competition with immobilised ligand", "conditions": "10 µM", "quantity": "remaining binding", "result": "100%"}
{"SMILES": "C#Cc1n[nH]c2c(-c3cn(C(C)c4ccccn4)c(=O)[nH]c3=O)cc(F)cc12 (centres unmarked)", "target": "Mitogen-activated protein kinase kinase kinase kinase 3 (MAP4K3, Homo sapiens, UniProt Q8IVH8)", "test": "enzyme activity, inhibitor", "conditions": "1 µM", "quantity": "inhibition", "result": "9.1%"}
{"SMILES": "CN(C)C(=O)COC(=O)Cc1ccc(OC(=O)c2ccc(NC(=N)N)cc2)cc1", "target": "MMP7", "test": "enzyme activity, inhibitor", "conditions": "10 µM", "quantity": "inhibition", "result": "2%"}
{"SMILES": "Cc1ccc(-c2cnnc(N3CCC(c4cccc(Cl)c4)C3)n2)o1 (centres unmarked)", "target": "Inorganic pyrophosphatase (Mycobacterium tuberculosis, UniProt P9WI55)", "test": "enzyme activity, inhibitor", "conditions": "100 µM", "quantity": "inhibition", "result": "45%"}
{"SMILES": "CNC(=O)[C@H](Cc1ccccc1)NC(=O)[C@H](CC(C)C)[C@H](CSc1cccs1)C(=O)NO", "target": "MMP7", "test": "enzyme activity, inhibitor", "conditions": "1 nM", "quantity": "inhibition", "result": "31%"}
{"SMILES": "COc1ncccc1-c1cnn2ccc(N3CCN(C(=O)OC(C)C)CC3)nc12", "target": "Serine/threonine-protein kinase/endoribonuclease IRE1 (ERN1, Homo sapiens, UniProt O75460)", "test": "binding, competition with immobilised ligand", "conditions": "1 µM", "quantity": "remaining binding", "result": "67%"}
